High-throughput results (PubChem BioAssay)
UPR CHOP act – apoptotic UPR (CHOP) activation. activation, % at 10 µM. 330,000 tested, 0.34% active. CHO-CHOP luciferase reporter, luminescence; percent of tunicamycin response over DMSO baseline;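 active = at 10 µM dose, activation of 40% or more, normalized to positive control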;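 also: 100% = tunicamycin at 10 µg/mL and 0% = DMSO alone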
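Assay system: CHO cells with stable CHOP pathway luciferase reporter; Buffer or medium: F12 plus 10% serum; Times: 16-18 h cell attachment, then 6 h compound exposure, 37 °C; Signal: luciferase luminescence; Read-out basis: percent activation relative to tunicamycin control; Control set: tunicamycin high control, DMSO low control.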
UPR XBP1 act – activators of adaptive arm of unfolded protein response (XBP1); CHO-XBP1 luciferase reporter, IRE1-XBP1 UPR activation, luminescence; percent of tunicamycin response, DMSO as zero; 330,000 tested, 0.33% active; activation, % at 20 µM; AID 463104;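 active = versus positive control, 20 µM dose yields 30% or more activation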;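 also: 100% = tunicamycin at 10 µg/mL and 0% = DMSO only wells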
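Assay system: CHO-XBP1 luciferase reporter cells; Schedule: 6 h treatment, 37 °C; Detection: glow luminescence from Steady-Glo reagent; Benchmarks: high control tunicamycin 10 µg/mL final, low control DMSO vehicle only.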
aDG glyco act – increases alpha dystroglycan glycosylation. Pro5-aDG cells, alpha-DG glycosylation AlphaScreen (IIH6); 0% Pro5, 100% B10-LARGE cell signal. activation, % at 10 µM. 360,000 tested, 0.22% active. AID 624168;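 active = activation of at least 8% versus controls, or a plate z-score of at least 8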;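 also: Pro5 are CHO cells carrying HIG-tagged alpha-DG that lacks glycosylation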
GRIN3A LBD mod – modulators (binders) of human NR3A ligand-binding domain; NR3A LBD differential scanning fluorimetry, Tm shift; 0% = protein alone, 100% = glycine-bound protein; Tm shift relative to glycine control, % at 25 µM; 340,000 tested, 2.5% active;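 active = melting temperature shift of at least 10% of the positive control shift, at one fixed dose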
CHOP inhibitor – CHOP inhibition in unfolded protein response. CHO-K1 CHOP-promoter luciferase, tunicamycin-induced, 15-18 h. inhibition, % at 10 µM. 220,000 tested, 3.8% active. AID 2732;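 active = compounds that reduced the stress-induced luciferase reporter signal by more than about 70% of percent inhibition, limit read from the data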;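 also: 0% = tunicamycin plus vehicle and 100% = wells without tunicamycin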
MPTP inh – permeability transition pore inhibition | 360,000 tested, 1.4% active | isolated mouse mitochondria, Ca2+ swelling absorbance, 30 min | inhibition, % at 10 µM;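 active = inhibition of 50% or more, scaled per plate between neutral and stimulator controls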;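 also: 0% = DMSO wells given calcium and 100% = 1 mM EGTA wells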
Numbers without * were called inactive; . = no result shown. An excerpt weighted towards active compounds, which were near 5.6% of everything screened.

SMILES | UPR CHOP act | UPR XBP1 act | aDG glyco act | GRIN3A LBD mod | CHOP inhibitor | MPTP inh
O=C(Nc1ccc(F)cc1F)Nc1sccc1-c1nc2ccccc2s1 | -0.7 | -1.1 | 0.3 | 21.0* | 44.8 | 30.8
COc1ccc(N(CC(O)Cn2c3ccccc3c3ccccc32)S(=O)(=O)c2ccccc2)cc1 (stereo not given) | 0.5 | -4.7 | 0.2 | 6.0 | 59.5 | 1.4
CCOC(=O)c1cnc2c(-c3ccccc3)cnn2c1N | 6.2 | 0.8 | 0.2 | 2.9 | 80.4* | 2.5
O=C(NC1CCCC1)c1cccc(S(=O)(=O)N2CCCC2)c1 | -1.6 | -2.1 | 0.0 | 0.2 | . | 3.4
CC(Oc1ccccc1F)c1nnc(SCC(=O)Nc2ccc(N3CCOCC3)cc2)o1 (stereo not given) | -1.2 | -0.8 | -0.2 | -0.1 | . | 0.4
O=[N+]([O-])c1cccc(/C=C/c2nc[nH]c2[N+](=O)[O-])c1 | 0.5 | -1.2 | -0.2 | 15.9* | 12.0 | 28.0
CCc1noc(C)c1C(=O)N(Cc1ccccc1)c1c(N)n(CCOC)c(=O)[nH]c1=O | 0.1 | -2.5 | -0.3 | -0.7 | . | -1.9
Cc1nc(Nc2ccc(Cl)cc2)c2nnn(Cc3ccccc3)c2n1 | -0.3 | 2.6 | 1.2 | -11.4 | 95.8* | -2.1
CCc1ccc(C(=O)N/N=C/c2cccc3ccccc23)nc1 | 6.2 | 2.6 | 0.0 | 11.5* | 79.5* | 3.1
CCn1cc(C(=O)O)c(=O)c2cc(F)c(N/N=C/c3ccccc3[N+](=O)[O-])cc21 | 0.4 | 10.3 | -0.5 | -6.0 | 77.8* | 12.7
Cc1cccc(C)c1NC(=O)C(c1ccc(C(F)(F)F)cc1)n1c(=O)c(-c2cc3ccccc3[nH]2)nc2ccccc21 (stereo not given) | . | . | 1.8 | . | . | 5.1
Cc1ccc(-c2cn(S(=O)(=O)c3ccc(C)cc3)nc2N)cc1 | -1.4 | -3.0 | 0.0 | 2.8 | 79.4* | 0.7
COc1ccc(OC)c(/C=N/NC(=O)CCc2ccc(O)c(O)c2)c1 | 9.0 | 15.7 | 0.2 | 21.9* | 20.7 | 2.1
O=C1NC(=Nc2cccc(O)c2)S/C1=C\c1cccc([N+](=O)[O-])c1 | 5.7 | 19.2 | -0.1 | 13.4* | . | 2.3
O=C(O)/C(=C\c1cn(-c2ccccc2)nc1-c1ccc(Cl)cc1)NC(=O)c1ccccc1 | -1.3 | -1.8 | 0.1 | 0.5 | -31.7 | 0.4
COc1ccc(NC(=O)c2ccccc2NS(=O)(=O)c2ccc(C)cc2)c([N+](=O)[O-])c1 | 4.1 | -3.0 | 0.7 | -1.3 | -8.5 | 11.8
COc1cccc(OC)c1C(=O)NC(=S)N1CCCCC1c1cccnc1 (stereo not given) | -2.9 | -5.5 | 0.1 | -0.5 | . | 0.5
Cc1ccc2c(Cl)c(C(=O)NCC3CCCO3)sc2c1 (stereo not given) | 2.7 | 1.2 | -0.1 | -1.6 | -14.6 | -1.2
CCN(CC)S(=O)(=O)c1ccc(NC(=O)COC(=O)c2cc(S(=O)(=O)Nc3ccc(OC)cc3)ccc2O)cc1 | 1.6 | -1.9 | -0.1 | 20.7* | 16.2 | 17.3
CCn1c(Cn2nnc(-c3ccccc3)n2)nnc1SCC(=O)Nc1cccc(C(C)=O)c1 | 0.2 | -0.9 | 0.1 | 0.8 | 8.0 | 1.2
Nc1nc2ccc(Cl)cc2cc1C(=O)NCCc1ccc(Cl)cc1Cl | . | . | 0.0 | . | . | 13.8
CCOC(=O)c1sc(NCc2ccco2)c(-c2nc3ccccc3s2)c1N | 6.6 | -2.1 | 0.0 | -0.2 | 21.9 | -4.2
O=C(N/N=C/c1cccnc1)c1cc(-c2ccccc2)nc2ccccc12 | 2.8 | -0.8 | 0.0 | -2.5 | . | -0.2
COc1cc(C(=O)N/N=C/c2ccc(OC(=O)c3ccccc3Cl)cc2)ccc1O | 0.7 | -4.6 | 0.1 | 26.3* | . | 0.2
O=c1c(Cl)c(N/N=C/c2ccc(Br)cc2)cnn1-c1ccccc1 | 1.9 | -0.4 | 0.4 | 13.2* | 5.2 | -10.8
SMILES | UPR CHOP act | UPR XBP1 act | aDG glyco act | GRIN3A LBD mod | CHOP inhibitor | MPTP inh
O=C(CSc1ncn(-c2ccccc2)n1)Nc1ccc(Br)cn1 | -1.9 | -1.8 | -0.2 | -0.9 | -0.4 | 1.7
CCOC(=O)c1c(NC(=O)C2=C(C)NC(=S)NC2c2ccc(C)cc2)sc(C)c1C (stereo not given) | 5.9 | 2.1 | 2.2 | 3.2 | 74.0* | 1.5
Cc1ccc(NC(=S)N/N=C/c2ccc(Cl)c([N+](=O)[O-])c2)cc1 | 0.2 | -0.3 | 0.1 | 21.6* | 79.8* | 3.1
CCCS(=O)(=O)NC(=O)C1(C)CCN(C(=O)Cc2ccc(OC)cc2)C1 (stereo not given) | . | . | -0.4 | . | . | 1.1
Cc1cc(C(=O)Nc2ccc(Nc3ccccc3)cc2)ccc1[N+](=O)[O-] | 0.8 | -3.8 | 0.2 | 11.9* | . | 1.3
COCCC(=O)N1CCC(Oc2ccc(C(=O)N3CCCCC3CCO)cc2)CC1 (stereo not given) | 3.4 | -5.1 | 0.1 | 0.3 | . | -0.2
COc1ccc2[nH]c(=O)c(CN(Cc3cccs3)C(=S)Nc3cccc(C)c3)cc2c1 | 2.3 | 0.0 | 0.7 | 10.3* | 56.9 | 3.1
COc1cccc(N/C=C/C(=O)c2ccc(C)cc2)c1 | 2.0 | -7.7 | -0.1 | -7.7 | . | 1.7
CCOC(=O)Cc1csc(SCC(=O)N2CCN(c3ccccc3)CC2)n1 | -1.7 | -3.5 | -0.1 | -0.6 | . | 1.0
COc1ccc(Nc2nc(-c3ccccc3)nc3ccccc23)c(OC)c1 | -2.5 | 1.6 | 0.0 | -1.7 | 10.3 | 1.1
CN(CCO)c1ccc(C=NNc2ccc([N+](=O)[O-])cc2S(=O)(=O)Nc2ccccc2C(=O)O)cc1 | 0.3 | 1.3 | -0.4 | 26.5* | . | 15.7
Oc1ccc(/C=N/Nc2nccnc2Cl)c(O)c1 | 1.7 | 11.4 | 1.2 | 17.6* | 64.6 | 0.4
Cc1cc2nc(C(C)(C)C)c(Cc3ccccc3)n2c(C)c1Br | . | . | -0.2 | . | . | 2.9
O=[N+]([O-])c1ccc(C2=NN(c3ccccc3)C(c3ccco3)C2)cc1 (stereo not given) | . | . | 0.0 | 339.5* | 5.3 | 3.8
Cc1cccc(Nc2nc(N)c([N+](=O)[O-])c(N3CCCC(C)C3)n2)c1 (stereo not given) | -0.3 | 5.5 | 0.1 | 0.2 | 102.8* | 23.4
CC(=O)c1ccc(NC(=O)COC(=O)c2ccccc2Nc2ccccc2)cc1 | -0.6 | -1.8 | 0.5 | 5.0 | 57.4 | 36.5
O=C(O)c1c(C(=O)O)c(-c2ccc(Cl)c(Cl)c2)n2c1CSC2 | 1.1 | -2.0 | -0.1 | -0.5 | . | -0.1
NS(=O)(=O)c1ccc(Nc2nc(-c3ccc(F)cc3)cs2)cc1 | 2.7 | 0.8 | 0.2 | 25.4* | 23.3 | 1.3
Cc1cc(N)n(-c2ccccn2)n1 | 0.9 | -0.2 | 0.1 | 12.5* | -18.2 | 0.7
O=C(COC(=O)c1ccccc1O)Nc1ccc(OC(F)F)cc1 | 2.3 | 2.6 | 0.7 | -24.5 | 72.4* | -2.2
